Numbered stars: 1 amine (or outer) side, 2 acyl side, 3 side chain; on linkers, the order of the positions; unused ones are H or OH. Bridge positions count the residues as written; N and C are the ends. Square brackets hold non-standard residues; d marks the D form. Peptide text beside a SMILES is read from it. X1 = O=C(CC1(S[*:2])CCCCC1)[*:1]
What was measured:
[1] = species on record: Rattus norvegicus; test: In vitro anti-oxytocic potency of compound in rat uterus in presence of 0.5 mM of Mg; format: functional; settings: read-out: pA2 (converted)
How it was run: (§1)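 Oxytocic antagonism on isolated rat uteri, with the USP posterior pituitary reference standard as agonist. Potency is expressed as a pA2 value.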

[2] = species on record: Rattus norvegicus; test: In vitro anti-oxytocic potency of compound in rat uterus in absence of Mg; format: functional; settings: read-out: pA2 (converted); how it was run: as §1
[3] = Ratio of anti-oxytocic ED to antidiuretic ED was determined; format: functional, Urine
How it was run: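 Ratio computed as antioxytocic effective dose divided by antiantidiuretic effective dose. Both effective doses are defined as the dose (nmol/kg) that reduces the 2x-unit agonist response to the 1x-unit response.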

[4] = test system: Rattus norvegicus; test: The compound tested in vivo for anti-vasopressor potency in rats; format: functional, organism-based; settings: read-out: pA2 (converted)
How it was run: (§2)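 Intravenous vasopressor assay in phenoxybenzamine-treated rats under urethane anaesthesia, with the USP posterior pituitary reference standard as agonist. Each antagonist was given at two doses. The effective dose (nmol/kg) is the dose that cuts the response to 2x units of agonist to the response to 1x unit given before antagonist. It was interpolated on a log scale between the two doses.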

[5] = test system: Rattus norvegicus; test: (§3) In vivo anti-oxytocic potency of compound was determined in rat uterus; format: functional, organism-based; settings: read-out: pA2 (converted)
How it was run: (§4)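 Rat uterus in situ, with synthetic oxytocin as agonist. Two antagonist doses were used, and the effective dose (nmol/kg) was interpolated on a log scale as the dose reducing the 2x-unit response to the 1x-unit response.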

[6] = test system: Rattus norvegicus; test: as §3; format: functional; how it was run: as §4
[7] = Ratio of anti-vasopressor ED to antidiuretic ED was determined; format: functional, Urine
How it was run: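 Ratio computed as antivasopressor effective dose divided by antiantidiuretic effective dose. Both effective doses come from intravenous rat assays and are defined as the dose (nmol/kg) that reduces the 2x-unit agonist response to the 1x-unit response.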

[8] = test system: Rattus norvegicus; test: In vivo antiantidiuretic potency of compound was determined in rats; format: functional, organism-based; settings: Urine, read-out: pA2 (converted)
How it was run: (§5)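 Antidiuretic assay in rats under ethanol anaesthesia, with the USP posterior pituitary reference standard as agonist, given intravenously. The standard was injected 20 min after antagonist, or 10 min for analogues without agonism. Two antagonist doses were used, and the effective dose (nmol/kg) was log-interpolated as the dose reducing the 2x-unit response to the 1x-unit response. In vivo pA2 = −log(effective dose/estimated volume of distribution).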

[9] = species on record: Rattus norvegicus; test: Effective dose of compound was determined for antiantidiuretic potency in rats; format: functional, Urine; how it was run: as §5
[10] = species on record: Rattus norvegicus; test: Effective dose of compound was determined for anti-vasopressor potency in rat; format: functional; how it was run: as §2
[11] = species on record: Rattus norvegicus; test: Effective dose of compound was determined for anti-vasopressor potency in rat; Weak agonist; format: functional, organism-based; settings: filed as partial agonist
[12] = species on record: Rattus norvegicus; test: Effective dose of compound was determined for antiantidiuretic potency in rats; Weak agonist; format: functional, organism-based; settings: Urine, filed as partial agonist
How it was run: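 Intravenous antidiuretic assay in rats under ethanol anesthesia. The agonist was the USP posterior pituitary reference standard, injected 20 min after the antagonist to allow recovery from initial antidiuretic responses. Antagonist was given at high and low doses. The effective dose (nmol/kg) reduces the response to 2x units of agonist to that of 1x unit given before antagonist, log-interpolated.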

SMILES | Kb [1] | Kb [2] | ED ratio [3] | Kb [4] | Kb [5] | ED [6] | ED ratio [7] | Kb [8] | ED [9] | ED [10] | ED [11] | ED [12]
CC[C@H](C)[C@@H]1NC(=O)[C@H](Cc2ccccc2)NC(=O)[C@@H](Cc2ccccc2)NC(=O)CC2(CCCCC2)SSC[C@@H](C(=O)N2CCC[C@H]2C(=O)N[C@@H](CCCN=C(N)N)C(=O)NCC(N)=O)NC(=O)[C@H](CC(N)=O)NC1=O ([dF]FINCPRG-NH2; linker N-5 via X1) | 6.46 nM | 9.12 nM | 13 | 13.8 nM | 77.6 nM | 5.8 nM/kg | 2.2 | 5.75 nM | 0.46 nM/kg | 0.99 nM/kg | – | –
CCCC[C@@H]1NC(=O)[C@H](Cc2ccccc2)NC(=O)[C@@H](Cc2ccccc2)NC(=O)CC2(CCCCC2)SSC[C@@H](C(=O)N2CCC[C@H]2C(=O)N[C@@H](CCCN=C(N)N)C(=O)NCC(N)=O)NC(=O)[C@H](CC(N)=O)NC1=O | 16.6 nM | 28.8 nM | – | 30.2 nM | – | – | 0.4 | 75.9 nM | 5.6 nM/kg | 2.1 nM/kg | – | –
NC(=O)CC[C@@H]1NC(=O)[C@H](Cc2ccccc2)NC(=O)[C@@H](Cc2ccccc2)NC(=O)CC2(CCCCC2)SSC[C@@H](C(=O)N2CCC[C@H]2C(=O)N[C@@H](CCCN=C(N)N)C(=O)NCC(N)=O)NC(=O)[C@H](CC(N)=O)NC1=O [listing 1 of 2 here] | 3.72 nM | 2.57 nM | – | 4.47 nM | 56.2 nM | – | – | 61.7 nM | – | – | – | –
NC(=O)CNC(=O)[C@H](CCCN=C(N)N)NC(=O)[C@@H]1CCCN1C(=O)[C@@H]1CSSC2(CCCCC2)CC(=O)N[C@H](Cc2ccccc2)C(=O)N[C@@H](Cc2ccccc2)C(=O)NCC(=O)N[C@@H](CC(N)=O)C(=O)N1 | 46.8 nM | 17.4 nM | – | 162 nM | – | – | 0.11 | 1410 nM | 97 nM/kg | 11 nM/kg | – | –
CC(C)C[C@@H]1NC(=O)[C@H](Cc2ccccc2)NC(=O)[C@@H](Cc2ccccc2)NC(=O)CC2(CCCCC2)SSC[C@@H](C(=O)N2CCC[C@H]2C(=O)N[C@@H](CCCN=C(N)N)C(=O)NCC(N)=O)NC(=O)[C@H](CC(N)=O)NC1=O | 13.2 nM | – | – | 20 nM | – | – | 0.02 | 851 nM | 66 nM/kg | 1.3 nM/kg | – | –
NC(=O)CNC(=O)[C@H](CCCN=C(N)N)NC(=O)[C@@H]1CCCN1C(=O)[C@@H]1CSSC2(CCCCC2)CC(=O)N[C@H](Cc2ccccc2)C(=O)N[C@@H](Cc2ccccc2)C(=O)N[C@@H](Cc2ccc(O)cc2)C(=O)N[C@@H](CC(N)=O)C(=O)N1 | 37.2 nM | 20.9 nM | – | 263 nM | – | – | 0.12 | ~2690 nM | ~178 nM/kg | 22 nM/kg | – | –
NC(=O)CC[C@@H]1NC(=O)[C@H](Cc2ccccc2)NC(=O)[C@@H](Cc2ccccc2)NC(=O)CC2(CCCCC2)SSC[C@@H](C(=O)N2CCC[C@H]2C(=O)N[C@@H](CCCN=C(N)N)C(=O)NCC(N)=O)NC(=O)[C@H](CC(N)=O)NC1=O [listing 2 of 2 here] | – | – | 0.9 | – | – | 4 nM/kg | 0.07 | – | 4.3 nM/kg | 0.3 nM/kg | – | –
NC(=O)CNC(=O)[C@H](CCCN=C(N)N)NC(=O)[C@@H]1CCCN1C(=O)[C@@H]1CSSC2(CCCCC2)CC(=O)N[C@H](Cc2ccccc2)C(=O)N[C@@H](Cc2ccccc2)C(=O)N[C@@H](CC2CCCCC2)C(=O)N[C@@H](CC(N)=O)C(=O)N1 | 25.7 nM | 16.6 nM | – | 200 nM | – | – | 2 | 64.6 nM | 4.6 nM/kg | 9 nM/kg | – | –
CCC[C@@H]1NC(=O)[C@H](Cc2ccccc2)NC(=O)[C@@H](Cc2ccccc2)NC(=O)CC2(CCCCC2)SSC[C@@H](C(=O)N2CCC[C@H]2C(=O)N[C@@H](CCCN=C(N)N)C(=O)NCC(N)=O)NC(=O)[C@H](CC(N)=O)NC1=O | 19.1 nM | 9.33 nM | – | 18.6 nM | – | – | 0.2 | 102 nM | 6.9 nM/kg | 1.4 nM/kg | – | –
C[C@@H](O)[C@@H]1NC(=O)[C@H](Cc2ccccc2)NC(=O)[C@@H](Cc2ccccc2)NC(=O)CC2(CCCCC2)SSC[C@@H](C(=O)N2CCC[C@H]2C(=O)N[C@@H](CCCN=C(N)N)C(=O)NCC(N)=O)NC(=O)[C@H](CC(N)=O)NC1=O | 9.77 nM | 9.12 nM | 1.9 | 41.7 nM | 44.7 nM | 3.2 nM/kg | 1.7 | 24 nM | 1.7 nM/kg | 2.9 nM/kg | – | –
NC(=O)CNC(=O)[C@H](CCCN=C(N)N)NC(=O)[C@@H]1CCCN1C(=O)[C@@H]1CSSC2(CCCCC2)CC(=O)N[C@H](Cc2ccccc2)C(=O)N[C@@H](Cc2ccccc2)C(=O)N2CCC[C@H]2C(=O)N[C@@H](CC(N)=O)C(=O)N1 | 3720 nM | 1740 nM | – | – | – | – | – | – | – | – | Partial agonist | Partial agonist
NC(=O)CNC(=O)[C@H](CCCN=C(N)N)NC(=O)[C@@H]1CCCN1C(=O)[C@@H]1CSSC2(CCCCC2)CC(=O)N[C@H](Cc2ccccc2)C(=O)N[C@@H](Cc2ccccc2)C(=O)N[C@@H](Cc2ccccc2)C(=O)N[C@@H](CC(N)=O)C(=O)N1 | 21.4 nM | 26.9 nM | – | 355 nM | – | – | 0.5 | 851 nM | 65 nM/kg | 25 nM/kg | – | –
CC(C)[C@@H]1NC(=O)[C@H](Cc2ccccc2)NC(=O)[C@@H](Cc2ccccc2)NC(=O)CC2(CCCCC2)SSC[C@@H](C(=O)N2CCC[C@H]2C(=O)N[C@@H](CCCN=C(N)N)C(=O)NCC(N)=O)NC(=O)[C@H](CC(N)=O)NC1=O ([dF]FVNCPRG-NH2; linker N-5 via X1) | – | – | – | – | – | 8.9 nM/kg | 0.9 | – | 0.67 nM/kg | 0.58 nM/kg | – | –
CC[C@@H]1NC(=O)[C@H](Cc2ccccc2)NC(=O)[C@@H](Cc2ccccc2)NC(=O)CC2(CCCCC2)SSC[C@@H](C(=O)N2CCC[C@H]2C(=O)N[C@@H](CCCN=C(N)N)C(=O)NCC(N)=O)NC(=O)[C@H](CC(N)=O)NC1=O | – | 18.6 nM | – | 20 nM | 30.2 nM | 2.4 nM/kg | – | 11 nM | 0.77 nM/kg | 1.4 nM/kg | – | –
C[C@@H]1NC(=O)[C@H](Cc2ccccc2)NC(=O)[C@@H](Cc2ccccc2)NC(=O)CC2(CCCCC2)SSC[C@@H](C(=O)N2CCC[C@H]2C(=O)N[C@@H](CCCN=C(N)N)C(=O)NCC(N)=O)NC(=O)[C@H](CC(N)=O)NC1=O | 18.6 nM | 20.9 nM | – | 28.2 nM | – | – | 0.9 | 30.2 nM | 2.2 nM/kg | 1.9 nM/kg | – | –

Source: ChEMBL document CHEMBL1122393, “Potent antagonists of the antidiuretic responses to arginine-vasopressin based on modifications of [1-(beta-mercapto-beta,beta-cyclopentamethylenepropionic acid),2-D- phenylalanine,4-valine]arginine-vasopressin at position 4” (J Med Chem, 1983)
